According to publication PMC10089208 (Proceedings of the National Academy of Sciences of the …, 2023):
Bridge positions count the residues as written; N and C are the ends. Peptide text beside a SMILES is read from it.

B1: Wnt1: human Wnt1, canonical, overexpressed (protein, UniProt P04628 28-370, looked up)
Proto-oncogene Wnt-1: ANSSGRWWGIVNVASSTNLLTDSKSLQLVLEPSLQLLSRKQRRLIRQNPGILHSVSGGLQSAVRECKWQFRNRRWNCPTAPGPHLFGKIVNRGCRETAFIFAITSAGVTHSVARSCSEGSIESCTCDYRRRGPGGPDWHWGGCSDNIDFGRLFGREFVDSGEKGRDLRFLMNLHNNEAGRTTVFSEMRQECKCHGMSGSCTVRTCWMRLPTLRAVGDVLRDRFDGASRVLYGNRGSNRASRAELLRLEPEDPAHKPPSPHDLVYFEKSPNFCTYSGRLGTAGTAGRACNSSSPALDGCELLCCGRGHRTRTQRVTERCNCTFHWCCHVSCRNCTHTRVLHECL
B2: Wnt3a: human Wnt3a, canonical, overexpressed (protein, UniProt P56704 19-352, looked up)
Protein Wnt-3a: SYPIWWSLAVGPQYSSLGSQPILCASIPGLVPKQLRFCRNYVEIMPSVAEGIKIGIQECQHQFRGRRWNCTTVHDSLAIFGPVLDKATRESAFVHAIASAGVAFAVTRSCAEGTAAICGCSSRHQGSPGKGWKWGGCSEDIEFGGMVSREFADARENRPDARSAMNRHNNEAGRQAIASHMHLKCKCHGLSGSCEVKTCWWSQPDFRAIGDFLKDKYDSASEMVVEKHRESRGWVETLRPRYTYFKVPTERDLVYYEASPNFCEPNPETGSFGTRDRTCNVSSHGIDGCDLLCCGRGHNARAERRREKCRCVFHWCCYVSCQECTRVYDVHTCK
B3: YW210.09 Fab (Fab, V domains shown)
VH: EVQLVESGGGLVQPGGSLRLSCAASGFTFTNSYIHWVRQAPGKGLEWVGWITPYGGYTNYADSVKGRFTISADTSKNTAYLQMNSLRAEDTAVYYCARGSGHVNAVKNYGYVMDYWGQGTLVTVSS
VL: DIQMTQSPSSLSASVGDRVTITCRASQDVSTAVAWYQQKPGKAPKLLIYSASFLYSGVPSRFSGSGSGTDFTLTISSLQPEDFATYYCQQSYTTPPTFGQGTKVEIK

What was measured:
LRP6E1E2 = test: ELISA competition assay of Wnt.cys peptides with Fab YW210 for LRP6E1E2; type: binding, human; conditions: LRP6E1E2 constant at 3x EC50, serial dilution of YW210
[1] = system: Wnt1-mediated β-catenin signaling; test: TOPbrite dual-luciferase reporter assay, inhibition of Wnt1-mediated signaling; type: cell-based, human; conditions: HEK293 TOPbrite cells transfected with Wnt1; treatment 6 h before measurement
Method in brief: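 Wnt1 construct was transfected with FuGENE HD into TOPbrite/Renilla HEK293 cells (DMEM/F12, 10% FBS, hygromycin, 37 °C), seeded 24 h earlier, then incubated 24–48 h. Linker peptides or LRP6 Fabs were added 6 h before reading. Dual-Glo firefly/Renilla luminescence ratio was calculated, in some instances normalized to nontreated controls.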

Reck = test: ELISA binding of linker peptides to Reck; conditions: immobilised biotinylated peptide
Method in brief: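 Neutravidin-coated (5 μg/mL) plates blocked with 0.5% BSA/PBS for 2 h at room temperature, then loaded with 1 μg biotinylated linker peptide per well. Serial dilutions of His-tagged Reck in PBS/0.5% BSA/0.05% Tween 20 were incubated for 45 min at room temperature. After washing, bound protein was detected with HRP anti-His (1:5,000, 45 min) and TMB, reading absorbance at 450 nm.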

[2] = system: HEK293 luciferase reporter cells, phospho-LRP6 and active β-catenin; type: cell-based, human; conditions: overexpression, 250 ng DNA, 24 h, Western blot
[3] = system: HEK293 TOPbrite reporter cells, β-catenin signaling; type: cell-based, human; conditions: transfection of 0 to 25 ng construct, 24 to 48 h; normalized to empty vector
Method in brief: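 HEK293 cells carried a stable firefly TOPbrite Wnt reporter plus pRL-SV40 Renilla and were kept in DMEM/F12 (50:50) with 10% FBS, GlutaMAX and 40 μg/mL hygromycin at 37 °C, 5% CO2. Cells were seeded at 20,000–40,000 per well, grown 24 h, then transfected with 0–25 ng Wnt or chimera construct using FuGENE HD. After 24–48 h, Dual-Glo firefly/Renilla ratio was normalized to empty vector.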

[4] = biological target: hLRP6_(E1E2) (residues 20 to 631), C-terminal hexahistidine-tag, for ELISA (human, UniProt O75581); test: ELISA
hLRP6_(E1E2) (residues 20 to 631), C-terminal hexahistidine-tag, for ELISA, sequence (O75581 20-631): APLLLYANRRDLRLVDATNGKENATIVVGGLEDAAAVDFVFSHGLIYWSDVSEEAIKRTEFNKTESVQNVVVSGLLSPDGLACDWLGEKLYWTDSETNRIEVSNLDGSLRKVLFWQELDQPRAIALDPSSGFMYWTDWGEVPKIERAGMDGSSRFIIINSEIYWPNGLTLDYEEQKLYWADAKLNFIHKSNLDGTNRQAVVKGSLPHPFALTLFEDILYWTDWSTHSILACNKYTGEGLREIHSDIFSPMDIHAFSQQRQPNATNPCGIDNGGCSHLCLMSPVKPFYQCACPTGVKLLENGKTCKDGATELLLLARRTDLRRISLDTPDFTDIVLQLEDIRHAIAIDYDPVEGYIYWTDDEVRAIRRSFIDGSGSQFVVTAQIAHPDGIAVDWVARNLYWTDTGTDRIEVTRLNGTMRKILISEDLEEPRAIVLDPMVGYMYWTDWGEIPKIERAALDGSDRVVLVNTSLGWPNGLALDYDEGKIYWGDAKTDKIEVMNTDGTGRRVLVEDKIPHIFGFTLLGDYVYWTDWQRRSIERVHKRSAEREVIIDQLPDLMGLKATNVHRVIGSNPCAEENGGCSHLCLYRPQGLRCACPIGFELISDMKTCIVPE

Row | Molecule | competition of Fab YW210 with the peptide for LRP6E1E2 binding (LRP6E1E2) | inhibition of Wnt1-mediated β-catenin signaling [1] | other results
1 | CC(C)C[C@@H]1NC(=O)[C@H](CCC(=O)O)NC(=O)[C@H](C)NC(=O)[C@H](CCCNC(=N)N)NC(=O)[C@H](CO)NC(=O)[C@H](C)NC(=O)[C@H](CCCNC(=N)N)NC(=O)[C@H](CC(N)=O)NC(=O)[C@H](CO)NC(=O)CNC(=O)[C@H](CCCNC(=N)N)NC(=O)[C@H](CC(N)=O)NC(=O)CNC(=O)[C@H](Cc2ccc(O)cc2)NC(=O)[C@H](CC(C)C)NC(=O)[C@H](C(C)C)NC(=O)[C@H](CCCNC(=N)N)NC(=O)[C@H](CO)NC(=O)[C@@H](NC(=O)CN)CSSC[C@@H](C(=O)N[C@H](C(=O)O)C(C)C)NC(=O)[C@H](CC(=O)O)NC(=O)[C@H](Cc2c[nH]cn2)NC(=O)[C@@H]2CCCN2C(=O)[C@H](CO)NC(=O)[C@@H]2CCCN2C(=O)[C@@H]2CCCN2C(=O)[C@H](CCCCN)NC(=O)[C@H](Cc2c[nH]cn2)NC(=O)[C@H](C)NC(=O)[C@@H]2CCCN2C(=O)[C@H](CC(=O)O)NC(=O)[C@H](CCC(=O)O)NC(=O)[C@@H]2CCCN2C(=O)[C@H](CCC(=O)O)NC(=O)[C@H](CC(C)C)NC(=O)[C@H](CCCNC(=N)N)NC(=O)[C@H](CC(C)C)NC1=O [W1.cys] (H-GCSRVLYGNRGSNRASRAELLRLEPEDPAHKPPSPHDCV-OH; disulfide 2-38; N-terminus and C-terminus assumed) | competed strongly | inhibited | 
2 | CSCC[C@@H]1NC(=O)[C@H](C(C)C)NC(=O)[C@H](CCC(N)=O)NC(=O)[C@H](C(C)C)NC(=O)[C@@H](NC(=O)CN)CSSC[C@@H](C(=O)N[C@H](C(=O)O)C(C)C)NC(=O)[C@H](CC(=O)O)NC(=O)[C@H]([C@@H](C)O)NC(=O)[C@H](CCCNC(=N)N)NC(=O)[C@H]([C@@H](C)O)NC(=O)[C@H](C)NC(=O)[C@H](CCCNC(=N)N)NC(=O)[C@H](CCCNC(=N)N)NC(=O)[C@H](Cc2ccc(O)cc2)NC(=O)CNC(=O)[C@H](CCC(N)=O)NC(=O)[C@H](CCCNC(=N)N)NC(=O)[C@H](C)NC(=O)[C@H](C)NC(=O)[C@H]([C@@H](C)O)NC(=O)[C@H](Cc2ccccc2)NC(=O)[C@H](CC(N)=O)NC(=O)[C@H](C)NC(=O)CNC(=O)[C@H](CC(=O)O)NC(=O)[C@H](CCC(N)=O)NC(=O)[C@H]([C@@H](C)O)NC(=O)[C@H](C)NC1=O [W2b.cys] (H-GCVQVMATQDGANFTAARQGYRRATRTDCV-OH; disulfide 2-29; N-terminus and C-terminus assumed) | competed strongly | inhibited | 
3 | CSCC[C@@H]1NC(=O)[C@H](CCC(=O)O)NC(=O)[C@H](CO)NC(=O)[C@@H](NC(=O)[C@@H](N)CO)CSSC[C@@H](C(=O)N[C@H](C(=O)O)C(C)C)NC(=O)[C@H](CC(=O)O)NC(=O)[C@H](CCCNC(=N)N)NC(=O)[C@H](CCC(=O)O)NC(=O)[C@H]([C@@H](C)O)NC(=O)[C@@H]2CCCN2C(=O)[C@H](C(C)C)NC(=O)[C@H](CCCCN)NC(=O)[C@H](Cc2ccccc2)NC(=O)[C@H](Cc2ccc(O)cc2)NC(=O)[C@H]([C@@H](C)O)NC(=O)[C@H](Cc2ccc(O)cc2)NC(=O)[C@H](CCCNC(=N)N)NC(=O)[C@@H]2CCCN2C(=O)[C@H](CCCNC(=N)N)NC(=O)[C@H](CC(C)C)NC(=O)[C@H]([C@@H](C)O)NC(=O)[C@H](CCC(=O)O)NC(=O)[C@H](C(C)C)NC(=O)[C@H](Cc2c[nH]c3ccccc23)NC(=O)CNC(=O)[C@H](CCCNC(=N)N)NC(=O)[C@H](CO)NC(=O)[C@H](CCC(=O)O)NC(=O)[C@H](CCCNC(=N)N)NC(=O)[C@H](Cc2c[nH]cn2)NC(=O)[C@H](CCCCN)NC(=O)[C@H](CCC(=O)O)NC(=O)[C@H](C(C)C)NC(=O)[C@H](C(C)C)NC1=O [W3a.cys] (H-SCSEMVVEKHRESRGWVETLRPRYTYFKVPTERDCV-OH; disulfide 2-35; N-terminus and C-terminus assumed) | could not be outcompeted |  | 
4 | CC[C@H](C)[C@@H]1NC(=O)[C@H](CCCCN)NC(=O)[C@H](CC(C)C)NC(=O)[C@H](Cc2ccccc2)NC(=O)[C@H]([C@@H](C)O)NC(=O)[C@@H]2CCCN2C(=O)[C@H](CCCNC(=N)N)NC(=O)[C@H](CCCCN)NC(=O)[C@H](CC(N)=O)NC(=O)[C@H](CCCNC(=N)N)NC(=O)[C@H](CO)NC(=O)[C@H](C)NC(=O)[C@H](CCCNC(=N)N)NC(=O)[C@H](C(C)C)NC(=O)[C@@H]2CCCN2C(=O)[C@H](CCC(=O)O)NC(=O)[C@H](C(C)C)NC(=O)[C@H](Cc2c[nH]cn2)NC(=O)[C@H](C(C)C)NC(=O)[C@@H](NC(=O)[C@@H](N)CCC(=O)O)CSSC[C@@H](C(=O)N[C@H](C(=O)O)C(C)C)NC(=O)[C@H](CC(=O)O)NC(=O)[C@H]([C@@H](C)O)NC(=O)[C@H](CC(=O)O)NC(=O)[C@H](CCSC)NC(=O)[C@@H]2CCCN2C(=O)[C@H](CCCCN)NC(=O)[C@H](CCCNC(=N)N)NC(=O)[C@H](Cc2ccc(O)cc2)NC(=O)[C@H](CO)NC(=O)[C@H](CC(C)C)NC(=O)[C@@H]2CCCN2C(=O)[C@H](CCCCN)NC(=O)[C@H](CCCCN)NC1=O [W7a.cys] (H-ECVHVEPVRASRNKRPTFLKIKKPLSYRKPMDTDCV-OH; disulfide 2-35; N-terminus and C-terminus assumed) | partially | inhibited | binding to Reck (Reck): bound Reck
5 | YW210: Fab that binds predominantly to the LRP6 E1 domain [reference compound] |  | inhibited Wnt1-induced signaling | 
6 | B1 |  |  | LRP6 phosphorylation [2]: induced; accumulation of active (nonphosphorylated) β-catenin [2]: induced; β-catenin signaling induced by overexpression (TOPbrite) [3]: induced β-catenin signaling
7 | B2 |  |  | LRP6 phosphorylation [2]: induced; accumulation of active (nonphosphorylated) β-catenin [2]: induced; β-catenin signaling induced by overexpression (TOPbrite) [3]: induced β-catenin signaling
8 | B3 |  |  | binding result [4]: binds
